We go through one molecule from ChEMBL document CHEMBL5678802, “Small-molecule p21-activated kinase inhibitor PF-3758309 is a potent inhibitor of oncogenic signaling and tumor growth” (Proc Natl Acad Sci U S A, 2010).

The test system of assay [1] is NCI-H82. Kind of assay: Antiproliferative activity against human NCI-H82 cells assessed as inhibition of cell proliferation incubated for 3 days by CellTiter-Glo Luminescent Cell Viability Assay. It counts as functional, cell-based. Conditions: NCI-H82, 72 h. A digest of the protocol: (§1)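 Cells of each line were plated in 384-well plates on day 1 and exposed to compound from day 2 for 3 days. On day 5 all medium was aspirated. Viable cell number was read by CellTiter-Glo luminescence, which quantifies cellular ATP.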
Background: ATP-based viability assays read luminescence as a measure of living cells.

In assay [2] the test system is HCT-116. Briefly: Antitumor activity against human HCT-116 cells xenografted in nude mouse assessed as reduction in GSK3beta phosphorylation at S21 residue at 15 to 150 mg/kg/day administered via pump for 18 hrs by Reverse-Phase protein array analysis. The class given is functional, organism-based. Conditions: dose 15-150 mg/kg/day. A general note: A xenograft is tissue or cells of one species grown in another, often human tumour cells in immunodeficient mice.

Assay [3] deals with COLO 205. Kind of assay: Antiproliferative activity against human COLO 205 cells assessed as inhibition of cell proliferation incubated for 3 days by CellTiter-Glo Luminescent Cell Viability Assay. Conditions: COLO 205, 72 h. It counts as functional, cell-based. The gist of the method:
(§2)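 Cancer cell lines seeded in 384-well plates on day 1; compound added on day 2 and left for 3 days. On day 5 all medium was aspirated, and viable cells were quantified by CellTiter-Glo luminescence, which measures cellular ATP. Dose-dependent effects on proliferation were determined.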

Assay [4] deals with HCT-116. Kind of assay: Antitumor activity against human HCT-116 cells xenografted in nude mouse assessed as reduction in AKT1 phosphorylation at S473 residue at 15 to 150 mg/kg/day administered via pump for 18 hrs by Reverse-Phase protein array analysis. The note with it: dose 15-150 mg/kg/day. It counts as functional, organism-based.
For assay [5], the system named is HCC827. Briefly: Inhibition of anchorage independent cell growth in human HCC827 cells incubated for 6 days by Alamar blue reagent based fluorescence plate reader analysis. The class given is functional. Conditions: HCC827, 144 h. A general note: Resazurin is reduced to fluorescent resorufin, in cell work by metabolically active cells.
Assay [6] concerns HCT-116. Briefly: Antitumor activity against human HCT-116 cells xenografted in nude mouse assessed as unbound drug concentration for inhibition of tumor growth at 0.12 to 3.3 mg/kg administered via pump for 9 days. It counts as functional. Conditions: dose 0.12-3.3 mg/kg; time 9 day.
Assay [7] concerns BXPC-3. Kind of assay: Antiproliferative activity against human BXPC-3 cells assessed as inhibition of cell proliferation incubated for 3 days by CellTiter-Glo Luminescent Cell Viability Assay. The note with it: BXPC-3, 72 h. The class given is functional, cell-based. The gist of the method:
as §2

Assay [8] deals with T1, cGMP-dependent protein kinase 1 (Homo sapiens, UniProt Q13976).
T1 sequence (Q13976 whole entry): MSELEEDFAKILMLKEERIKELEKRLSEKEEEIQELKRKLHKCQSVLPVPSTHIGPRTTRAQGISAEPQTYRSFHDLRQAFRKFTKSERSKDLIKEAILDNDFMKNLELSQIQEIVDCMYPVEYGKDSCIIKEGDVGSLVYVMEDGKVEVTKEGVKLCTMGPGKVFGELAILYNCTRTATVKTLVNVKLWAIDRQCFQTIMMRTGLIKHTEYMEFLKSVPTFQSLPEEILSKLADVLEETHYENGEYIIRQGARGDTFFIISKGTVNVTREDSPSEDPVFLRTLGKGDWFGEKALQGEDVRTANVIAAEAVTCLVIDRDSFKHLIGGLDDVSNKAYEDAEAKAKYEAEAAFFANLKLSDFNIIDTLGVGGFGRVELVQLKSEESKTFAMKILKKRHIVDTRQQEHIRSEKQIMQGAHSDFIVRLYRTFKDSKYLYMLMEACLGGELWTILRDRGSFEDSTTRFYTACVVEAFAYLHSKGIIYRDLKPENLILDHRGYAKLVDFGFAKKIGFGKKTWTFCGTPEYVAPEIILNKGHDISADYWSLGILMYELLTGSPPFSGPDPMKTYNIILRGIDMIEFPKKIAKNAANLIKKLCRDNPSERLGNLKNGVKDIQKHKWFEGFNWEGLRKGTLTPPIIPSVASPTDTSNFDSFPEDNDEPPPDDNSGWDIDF
Briefly: Inhibition of human PRKG1 in presence of ATP.

A short description of assay [9]: Antiproliferative activity against human PL45 cells assessed as inhibition of cell proliferation incubated for 3 days by CellTiter-Glo Luminescent Cell Viability Assay. It counts as functional, cell-based. Conditions: PL45, 72 h. A digest of the protocol: as §1
Assay [10] in a line: Inhibition of YFP/YFP variant coding sequence fused p53/Pin1 (unknown origin) expressed in HEK293 cells incubated for 8 to 24 hrs by fluorescence based analysis. The class given is cell-based, Homo sapiens.
Assay [11] relates to MDA-MB-361. Kind of assay: Antiproliferative activity against human MDA-MB-361 cells assessed as inhibition of cell proliferation incubated for 3 days by CellTiter-Glo Luminescent Cell Viability Assay. The class given is functional, cell-based. The note with it: MDA-MB-361, 72 h. A digest of the protocol:
as §2

Assay [12] concerns MIA PaCa-2. Kind of assay: Antiproliferative activity against human MIA PaCa-2 cells assessed as inhibition of cell proliferation incubated for 3 days by CellTiter-Glo Luminescent Cell Viability Assay. The class given is functional, cell-based. The note with it: MIA PaCa-2, 72 h. A digest of the protocol: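 Cancer cell lines seeded in 384-well plates on day 1; compound added on day 2 and incubated 3 days. On day 5 media aspirated and viable cells quantified by ATP content using CellTiter-Glo luminescence; dose-dependent proliferation effects determined.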

For assay [13], the target named is Ribosomal protein S6 kinase alpha-1 (Homo sapiens, UniProt Q15418). Kind of assay: Inhibition of human RSK1 in presence of ATP.
Sequence of Ribosomal protein S6 kinase alpha-1 (Q15418 whole entry): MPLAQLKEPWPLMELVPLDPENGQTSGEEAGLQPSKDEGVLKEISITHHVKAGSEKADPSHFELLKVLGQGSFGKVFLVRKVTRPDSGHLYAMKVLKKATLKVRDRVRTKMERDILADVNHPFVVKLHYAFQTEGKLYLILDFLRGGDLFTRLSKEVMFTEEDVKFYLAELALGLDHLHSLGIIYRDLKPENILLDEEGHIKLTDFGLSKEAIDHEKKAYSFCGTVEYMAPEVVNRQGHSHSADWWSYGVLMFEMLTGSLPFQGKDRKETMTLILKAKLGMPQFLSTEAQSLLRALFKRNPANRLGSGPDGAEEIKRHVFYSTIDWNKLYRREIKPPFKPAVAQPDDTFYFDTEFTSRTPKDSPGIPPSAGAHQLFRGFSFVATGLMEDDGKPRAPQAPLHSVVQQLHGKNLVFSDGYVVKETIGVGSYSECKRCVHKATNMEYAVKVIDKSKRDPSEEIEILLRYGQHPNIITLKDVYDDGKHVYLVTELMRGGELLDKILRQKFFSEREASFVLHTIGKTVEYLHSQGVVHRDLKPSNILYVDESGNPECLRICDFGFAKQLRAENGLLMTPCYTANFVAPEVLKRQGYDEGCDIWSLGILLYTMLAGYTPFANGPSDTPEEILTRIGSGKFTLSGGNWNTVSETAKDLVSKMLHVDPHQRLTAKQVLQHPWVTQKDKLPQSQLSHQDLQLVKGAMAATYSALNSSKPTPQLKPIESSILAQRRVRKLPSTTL
Assay [14] is described as follows: Inhibition of NF-kappaB signaling in HEK293T cells preincubated with compound for 0.5 hrs followed by TNFalpha stimulation and measured after 7 hrs by Steady-Glo luciferase assay. The class given is cell-based. Conditions: Homo sapiens, HEK-293T.
In assay [15] the target is Ribosomal protein S6 kinase alpha-3 (Homo sapiens, UniProt P51812). Briefly: Inhibition of human RSK2 assessed as inhibition constant in presence of ATP.
Sequence of Ribosomal protein S6 kinase alpha-3 (P51812 whole entry): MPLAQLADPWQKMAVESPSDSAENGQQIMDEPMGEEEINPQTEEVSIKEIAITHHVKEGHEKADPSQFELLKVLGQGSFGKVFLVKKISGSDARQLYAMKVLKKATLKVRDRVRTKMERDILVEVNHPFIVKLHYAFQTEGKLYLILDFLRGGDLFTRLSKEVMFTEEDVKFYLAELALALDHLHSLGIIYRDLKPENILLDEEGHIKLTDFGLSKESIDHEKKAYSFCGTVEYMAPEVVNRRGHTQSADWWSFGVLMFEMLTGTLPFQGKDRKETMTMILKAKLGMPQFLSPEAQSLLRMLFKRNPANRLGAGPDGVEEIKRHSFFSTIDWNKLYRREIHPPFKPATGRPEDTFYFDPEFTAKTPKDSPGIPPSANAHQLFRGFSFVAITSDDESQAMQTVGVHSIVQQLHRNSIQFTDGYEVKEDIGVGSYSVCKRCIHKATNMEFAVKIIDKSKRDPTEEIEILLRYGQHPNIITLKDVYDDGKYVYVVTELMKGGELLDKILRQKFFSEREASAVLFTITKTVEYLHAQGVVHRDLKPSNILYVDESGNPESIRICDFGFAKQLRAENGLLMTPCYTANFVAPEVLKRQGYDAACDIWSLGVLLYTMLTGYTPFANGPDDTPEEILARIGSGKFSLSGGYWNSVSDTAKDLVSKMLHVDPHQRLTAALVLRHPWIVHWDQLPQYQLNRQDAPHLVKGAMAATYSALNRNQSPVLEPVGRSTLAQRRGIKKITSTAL
Assay [16] addresses RAC-gamma serine/threonine-protein kinase (Homo sapiens, UniProt Q9Y243). Briefly: Inhibition of human AKT3 in presence of ATP by cellular assay.
The test system of assay [17] is DLD-1. Kind of assay: Antiproliferative activity against human DLD-1 cells assessed as inhibition of cell proliferation incubated for 3 days by CellTiter-Glo Luminescent Cell Viability Assay. It counts as functional, cell-based. The note with it: DLD-1, 72 h. The gist of the method:
as §2

For assay [18], the system named is HCT-116. Kind of assay: Antitumor activity against human HCT-116 cells xenografted in nude mouse assessed as increase in caspase 3 activation at 15 to 25 mg/kg, po administered twice daily for 6 days by immunohistochemical analysis. The class given is functional, organism-based. Conditions: dose 15-25 mg/kg, time 6.0 day. The gist of the method: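 HCT116 cells (2 × 10^6 in 0.15 mL 1:1 Matrigel:PBS) were implanted s.c. in nude mice. At 300–350 mm3, mice were randomized into groups of five and dosed orally twice daily with vehicle, 15 or 25 mg/kg. Tumors were harvested on days 2, 3 and 6, paraformaldehyde-fixed and IHC-stained for caspase 3 (1:200). Three serial sections were scored 0–4 (0 = <2% to 4 = >7% positive cells).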

Assay [19] concerns the target Tyrosine-protein kinase Yes (Homo sapiens, UniProt P07947). Kind of assay: Inhibition of human YES1 in presence of ATP relative to control. The note with it: concentration not given here.
The target in assay [20] is AMP-activated protein kinase (AMPK) alpha-1/beta-1/gamma-1 (Homo sapiens, UniProt P54619+Q13131+Q9Y478). Kind of assay: Inhibition of human AMPK alpha1/beta1/gamma1 assessed as inhibition constant in presence of ATP. It counts as protein-complex assay.
Sequence of AMP-activated protein kinase (AMPK) alpha-1/beta-1/gamma-1 (P54619 whole entry): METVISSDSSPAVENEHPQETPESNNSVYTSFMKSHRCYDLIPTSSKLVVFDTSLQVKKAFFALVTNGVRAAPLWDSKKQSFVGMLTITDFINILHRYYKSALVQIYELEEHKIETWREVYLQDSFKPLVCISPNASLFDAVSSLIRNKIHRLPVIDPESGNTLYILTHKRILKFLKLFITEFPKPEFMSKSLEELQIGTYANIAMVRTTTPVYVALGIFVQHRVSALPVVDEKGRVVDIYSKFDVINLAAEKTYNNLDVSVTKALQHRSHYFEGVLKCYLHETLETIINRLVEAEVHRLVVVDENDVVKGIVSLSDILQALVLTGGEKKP
Sequence of AMP-activated protein kinase (AMPK) alpha-1/beta-1/gamma-1 (Q9Y478 whole entry): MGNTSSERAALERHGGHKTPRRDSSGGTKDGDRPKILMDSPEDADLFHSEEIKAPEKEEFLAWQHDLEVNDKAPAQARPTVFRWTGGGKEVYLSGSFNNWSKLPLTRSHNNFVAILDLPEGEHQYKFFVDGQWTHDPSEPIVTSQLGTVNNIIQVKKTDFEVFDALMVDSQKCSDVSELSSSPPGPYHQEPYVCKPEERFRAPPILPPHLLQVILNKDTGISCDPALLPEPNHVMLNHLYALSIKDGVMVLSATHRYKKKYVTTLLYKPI
Sequence of AMP-activated protein kinase (AMPK) alpha-1/beta-1/gamma-1 (Q13131 whole entry): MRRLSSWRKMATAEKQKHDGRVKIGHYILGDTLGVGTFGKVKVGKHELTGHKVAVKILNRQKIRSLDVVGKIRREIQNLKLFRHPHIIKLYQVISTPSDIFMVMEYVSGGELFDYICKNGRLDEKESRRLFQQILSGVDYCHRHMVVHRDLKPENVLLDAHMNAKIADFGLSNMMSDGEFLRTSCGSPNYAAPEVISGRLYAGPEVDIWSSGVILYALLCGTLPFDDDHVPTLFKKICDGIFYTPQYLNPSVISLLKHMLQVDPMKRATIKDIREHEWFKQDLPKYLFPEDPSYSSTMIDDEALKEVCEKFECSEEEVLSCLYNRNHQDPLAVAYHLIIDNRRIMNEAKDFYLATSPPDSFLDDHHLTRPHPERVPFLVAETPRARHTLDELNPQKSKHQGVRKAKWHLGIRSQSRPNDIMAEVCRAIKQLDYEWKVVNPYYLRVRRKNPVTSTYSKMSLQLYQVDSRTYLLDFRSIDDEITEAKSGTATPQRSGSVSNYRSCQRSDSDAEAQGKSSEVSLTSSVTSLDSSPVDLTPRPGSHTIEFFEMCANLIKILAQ
The test system of assay [21] is MDA-MB-468. Kind of assay: Antiproliferative activity against human MDA-MB-468 cells assessed as inhibition of cell proliferation incubated for 3 days by CellTiter-Glo Luminescent Cell Viability Assay. The class given is functional, cell-based. Conditions: MDA-MB-468, 72 h. A digest of the protocol:
as §2

Active and inactive are the calls of the source. The rule behind the calls is not given here.

Sequence of Tyrosine-protein kinase Yes (P07947 2-543 limits assumed): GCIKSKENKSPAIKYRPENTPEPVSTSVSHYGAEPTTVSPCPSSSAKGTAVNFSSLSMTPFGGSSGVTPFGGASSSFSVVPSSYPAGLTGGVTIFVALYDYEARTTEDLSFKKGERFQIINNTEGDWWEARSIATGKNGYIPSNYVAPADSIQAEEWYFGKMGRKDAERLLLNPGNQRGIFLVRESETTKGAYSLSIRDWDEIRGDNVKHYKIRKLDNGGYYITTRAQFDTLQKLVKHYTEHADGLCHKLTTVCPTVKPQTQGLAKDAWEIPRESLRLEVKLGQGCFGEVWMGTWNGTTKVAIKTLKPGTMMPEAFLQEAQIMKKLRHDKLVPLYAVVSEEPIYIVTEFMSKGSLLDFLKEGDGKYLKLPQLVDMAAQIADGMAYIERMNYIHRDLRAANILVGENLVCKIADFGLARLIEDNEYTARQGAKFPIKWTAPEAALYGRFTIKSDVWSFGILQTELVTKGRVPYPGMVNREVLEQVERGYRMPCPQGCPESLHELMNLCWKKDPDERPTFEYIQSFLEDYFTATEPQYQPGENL
Sequence of RAC-gamma serine/threonine-protein kinase (Q9Y243 whole entry): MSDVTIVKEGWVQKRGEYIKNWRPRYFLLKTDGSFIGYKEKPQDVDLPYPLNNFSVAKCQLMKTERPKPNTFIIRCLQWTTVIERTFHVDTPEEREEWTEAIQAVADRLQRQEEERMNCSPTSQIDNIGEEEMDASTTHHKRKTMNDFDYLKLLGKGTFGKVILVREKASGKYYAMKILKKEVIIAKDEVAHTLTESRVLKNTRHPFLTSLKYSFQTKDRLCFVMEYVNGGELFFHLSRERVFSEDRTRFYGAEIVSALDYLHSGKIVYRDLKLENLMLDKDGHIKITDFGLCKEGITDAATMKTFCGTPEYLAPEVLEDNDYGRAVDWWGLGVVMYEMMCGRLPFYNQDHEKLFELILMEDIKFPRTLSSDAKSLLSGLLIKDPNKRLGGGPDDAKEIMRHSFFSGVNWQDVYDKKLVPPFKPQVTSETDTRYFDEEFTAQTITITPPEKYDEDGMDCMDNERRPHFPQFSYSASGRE

As usually defined, the IC50 is the concentration that gives 50% inhibition. For orientation: Ki means the dissociation constant of the complex between target and ligand, obtained from inhibition or displacement. The term inhibition denotes the relative decrease from the control value, in per cent. On to `Cc1nc(Nc2n[nH]c3c2CN(C(=O)N[C@H](CN(C)C)c2ccccc2)C3(C)C)c2sccc2n1` [PF-03758309], for which the IC50 in assay [1] is 2.1 nM; in [3], 2.8 nM; in assay [5], 2.18 nM; in assay [7] it was 39 nM; in assay [8], 34 nM; in [9], 53 nM. Further, the IC50 in assay [10] amounted to 5.7 nM; in assay [11], 6.9 nM; in [12], 17 nM; in assay [13], 2 nM; in assay [14] it was 24.2 nM; in assay [16] it was 3600 nM. In addition, the IC50 in assay [17] was determined as 10000 nM; in assay [21], 0.63 nM. The result in assay [2], in assay [4] and in assay [18] was Active. Further, the fIC50 in assay [6] worked out at 0.4 nM. Also, the Ki in assay [15] and in [20] was 5 nM each time. For the same molecule, the inhibition in assay [19] stood at 92%.
